The test system of this data set is MS2 coat protein. The data set is described as follows: apparent Kd, MS2 coat protein; higher = weaker binding; RNA-MaP array; FMN 200 µM where present. A digest of the protocol: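 In 100 mM Tris-HCl pH 7.5, 80 mM KCl, 4 mM MgCl2, BSA, DTT, yeast tRNA and Tween-20, SNAP-549-labelled MS2 coat protein was titrated from 0.7 or 1.5 nM, doubling to 3 µM, over designs transcribed by stalled E. coli RNA polymerase on Illumina sequencing-chip clusters. This was done first without ligand, then with ligand held constant. After green signal was normalised to red-channel RNA signal and control-cluster median Fmax, the apparent Kd was taken as the median of filtered per-cluster binding-curve fits.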

Setting [1] is: designed as: OFF switch for flavin mononucleotide, no ligand.
[2] abbreviates: ligand present: flavin mononucleotide, designed as: OFF switch for flavin mononucleotide.
The mark [3] stands for this setting: designed as: ON switch for flavin mononucleotide, no ligand.
Setting [4] is: ligand present: flavin mononucleotide, designed as: ON switch for flavin mononucleotide.

The source of these data is the EternaBench riboswitch data.

One may read the apparent Kd as the concentration giving half-maximal binding under the conditions of the assay. With “CUGUUAUAGAUCCAUUUUUUCAACAUGAGGAUCACCCAUGUGCAGGAUAUCGUGAUUAUUUUCAUCGAGAAGGGCAUAAUCACG”, the “apparent Kd” value under setting [1] stood at 46.6 nM and the “apparent Kd” value under setting [2] turned out to be 51 nM.

As for “CUUUUGUUAGGAUAUUAGUAGUAAAUAAAUAAAAUUACUACUGAGAAGGCACAUGAGGAUCACCCAUGUUCCUC”, the “apparent Kd” value reads like this: under setting [1], 26 nM; under setting [2], 31.4 nM.

On to “AGGGUAUGAACAUGAGGAUCACCCAUGUACUAGGAAACAAAUGAGGAUAUCGAUAGCAAAGCUAUCGAGAAGGCAUGGGACCCU”, for which the “apparent Kd” value under setting [3] is 224 nM and the “apparent Kd” value under setting [4] came out at 51.8 nM.

In the case of “GACUGAUUGUAGAAGGUACUUAAUACUCAUGUAACAUGAGGAUCACCCAUGUAUCAACAAUAUUGUAAGGAUAUACAUAUCUCA”, the “apparent Kd” value came out at 231 nM under setting [3] and 103 nM under setting [4].

As for “CUGUUCCGUGUAGGAUAUGCAUAUUCUCAUUAUGCAGAAGGACAUGAGGAUCACCCAUGUAUGUUAUUAUCAUAUGUUACAUGU”, the “apparent Kd” value by setting is: under setting [1], 37.5 nM; under setting [2], 321 nM.

For the sequence “AAGCGAAAGCUAAAAUAUCUAUCAGAGGAUAUUUAUGAUACAUGAGGAUCACCCAUGUGGCGCUGGGAGAAGGCUGAUAGAUAA”, the “apparent Kd” value under setting [3] amounted to 12.9 nM and the “apparent Kd” value under setting [4] amounted to 6.79 nM.

With “CCUCAGUAAGGAUAUCAGCUUAAGGAGGUGGUAAAGAGAGCUGAGAAGGUACAUGAGGAUCACCCAUGUUAAAA”, the “apparent Kd” value came out at 91.1 nM under setting [1] and 227 nM under setting [2].

“UAGAUGGGAGGAUAUACGUAGAUACAGAUUCGUGUAGUGCUACAUGAGGAUCACCCAUGUAGAAGGCCCGUCUU”: the “apparent Kd” value is, setting by setting: under setting [1], 13.6 nM; under setting [2], 22.9 nM.

For the sequence “GGUUGACAAAGUCAACCUAUUCGAACAUGAGGAUCACCCAUGUAGGAUAUGCUACUCAAAGAGUAGCAGAAGGACAUGUGCCUU”, the “apparent Kd” value is 32.7 nM under setting [1] and 172 nM under setting [2].

On to “UCCUAGCUAGGAUAUACCCAGGGUUUGUUCUCUAACAAAACACAUGAGGAUCACCCAUGUAGAAGGAGCCGGGA”, for which the “apparent Kd” value reads like this: under setting [1], 76.9 nM; under setting [2], 70.8 nM.

For the sequence “AAGCUGCGCCAGAAGGGACCGACAUGAGGAUCACCCAUGUCCACAAGAGUCAGGAUAUGGCGUGGAGGCUCGUUCAAGUCCAGG”, the “apparent Kd” value reads like this: under setting [3], 13.5 nM; under setting [4], 5.73 nM.

“CCAUCAGCGAACGAUACGGUUGGACAUGAGGAUCACCCAUGUAGAAGGACAGGAGAAUAACGGCUGUAGGAUAUACAUUUAGUG”: the “apparent Kd” value by setting is: under setting [1], 40.7 nM; under setting [2], 33.9 nM.

In the case of “GGAUGACAAAGUCAUCCUAAACGAACAUGAGGAUCACCCAUGUAGGAUAUGCUACACAAAGUGUAGCAGAAGGACAUGUGCCUU”, the “apparent Kd” value by setting is: under setting [1], 37.1 nM; under setting [2], 269 nM.

Consider “GAUUACAAGUAAGGAUAUGUAUAUGAAACAUAUACAGAAGGUACAUGAGGAUCACCCAUGUUCUUGCAGCGCGAAUAUGUAAUC”, for which the “apparent Kd” value runs as follows: under setting [1], 17.1 nM; under setting [2], 21.1 nM.

Turning to “UGGUACUAGGGAGGAUAUGGGAAGAUACAUGAGGAUCACCCAUGUUUAAGAAUGCCGAGAGGCAACUAGAAGGCCCUAGUGCCU”, the “apparent Kd” value stood at 432 nM under setting [3] and 19.2 nM under setting [4].

Consider “ACCUUACAUGAGGAUCACCCAUGUUAGGAUAUCUCGCCCGCGCAAACACAGCGCAGGCAGAGAAGGGACGCGGG”, for which the “apparent Kd” value was 31.8 nM under setting [1] and 32.8 nM under setting [2].

Take “AAUUAAUUAAUACAUGAGGAUCACCCAUGUAAUUAUUAGAUCAAGGAUAUCAGCUCGAAUAGAGCUGAGAAGGUGAUCACAUGU”: the “apparent Kd” value reads like this: under setting [3], 475 nM; under setting [4], 111 nM.

For “AACUAAGAAUUAAUGGUGACUGACAGAAGGCAAUAGAAUGAGACCGACAUGAGGAUCACCCAUGUUGAGGAUAUGUCUUGCUAC”, the “apparent Kd” value was 6.59 nM under setting [1] and 7.2 nM under setting [2].

“AGAUGGUAGAUAGGAUAUCAUGUGCUGACAUGAGGAUCACCCAUGUAGGGACGUCAGUCCAAUUAUGAGAAGGAUCUACCAUCU”: the “apparent Kd” value runs as follows: under setting [3], 61 nM; under setting [4], 39.3 nM.

For the sequence “ACUAAAGAAGGAUAUACUAACGAACCUCAAACAUAGAUAAAACAUGAGGAUCACCCAUGUAGAAGGUCUAGACU”, the “apparent Kd” value came out at 31.7 nM under setting [1] and 39.6 nM under setting [2].

On to “CUUAUACAUGAGGAUCACCCAUGUUAGGAUAUUCGCCCGCAUUGGAAGUCCGGUCUUGGAAGAAGGAACGUGGG”, for which the “apparent Kd” value reads like this: under setting [1], 36.8 nM; under setting [2], 59.1 nM.

As to “ACUUACUGAGGAUAUACAUAGAUUUACAUGAGGAUCACCCAUGUUCCUCUAUGUAUAAAUGUAGAAGGCAGAAGAA”, the “apparent Kd” value is, setting by setting: under setting [1], 16.6 nM; under setting [2], 59.1 nM.

Consider “AUGGUACAUGAGGAUCACCCAUGUCAGGAUAUCGGCUGUGACGUGAAAAGAGUGUUGGCGAGAAGGGACUGCAA”, for which the “apparent Kd” value reads like this: under setting [1], 39.7 nM; under setting [2], 45.6 nM.

Turning to “GAUUUGUGACAAUUACAUGAGGAUCACCCAUGUUGUAGUAUGCAGGAUAUGUGGUAUAUUAUUUAACAGAAGGGCAAUAAUUUU”, the “apparent Kd” value under setting [3] is 98 nM and the “apparent Kd” value under setting [4] worked out at 46.4 nM.

As for “GCCGUGAUAGCAGGAUAUGCUCCGGUUGCUCAUACAUGAGGAUCACCCAUGUCACGUGCGGUGGUGCAGAAGGGUUGAAGCGAA”, the “apparent Kd” value was determined as 748 nM under setting [3] and 219 nM under setting [4].

For “UUUGCAUUCCGAGGAUAUUCAUAUAAUAAAUAAACAUGAGGAUCACCCAUGUGGCGAUAGCCUAGGGAGAAGGCGGUUUGCUUU”, the “apparent Kd” value under setting [3] worked out at 87.7 nM and the “apparent Kd” value under setting [4] is 29.6 nM.

Turning to “AAUAAACAUGAGGAUCACCCAUGUAAAUGGGCGAUAGGAUAUGCGAAAAUAAAGAAAGAAGCAGAAGGAUCGAAGA”, the “apparent Kd” value reads like this: under setting [3], 846 nM; under setting [4], 509 nM.

Regarding “GGUGGUUGAGGAUAUACGAACAUGUCGCCAGAUGUCAUGGUACAUGAGGAUCACCCAUGUAGAAGGUGGUUGUC”, the “apparent Kd” value under setting [1] was 357 nM and the “apparent Kd” value under setting [2] was found to be 576 nM.

Take “GCGGCUCCUGACAUGAGGAUCACCCAUGUUUAAUUAUUAAAUCAGGAUAUCCUCUCGAAACGAGAGGAGAAGGGAUAAGCUGCU”: the “apparent Kd” value was found to be 5.6 nM under setting [3] and 6.44 nM under setting [4].

For the sequence “UAAAAGCUAGGAUAUACAUGAGGAUCACCCAUGUCAACCACACGGAUGCGCCGAGCAUGUAGAAGGAGCACCGG”, the “apparent Kd” value worked out at 18.2 nM under setting [1] and 24.1 nM under setting [2].

Regarding “UGGUACUAGGGAGGAUAUGGGAAGAUACAUGAGGAUCACCCAUGUUUAAGAAUGCCGAGAGGCAACUAGAAGGCCCUACUACCU”, the “apparent Kd” value under setting [3] came to 294 nM and the “apparent Kd” value under setting [4] stood at 20.6 nM.

As for “AGUAACAGAGGAUAUACUAUUUUAUGUAUUUAUUAUUUUGAACAUGAGGAUCACCCAUGUAGAAGGCUGAAUAA”, the “apparent Kd” value is, setting by setting: under setting [1], 27.1 nM; under setting [2], 22 nM.

As for “AAUCAGCGGAACUUGACAUCCCUACAUGAGGAUCACCCAUGUCAGGAUAUAUGCUCUCGAGCUGCAUAGAAGGGACAUAGUGGG”, the “apparent Kd” value runs as follows: under setting [1], 50.6 nM; under setting [2], 71.3 nM.

As for “GGAUGACAAAGUCAUCCAUAACGAACAUGAGGAUCACCCAUGUAGGAUAUGCUACUCAAAGAGUAGCAGAAGGACAUGUGCCUU”, the “apparent Kd” value reads like this: under setting [1], 36 nM; under setting [2], 239 nM.

As to “GGAAAGCGAGGAUAUACAUGAGGAUCACCCAUGUAAAAGAAAAGAAAAGAAAGAAAAUGUAGAAGGCGCAAAAA”, the “apparent Kd” value was 47.8 nM under setting [1] and 48.4 nM under setting [2].

On to “GCGUAUGAGCAGGAUAUCCGACGGGAAUCCAAAGGAGAAGGGCUCACAUGAGGAUCACCCAUGUGGUCCUAAAC”, for which the “apparent Kd” value worked out at 20.2 nM under setting [1] and 101 nM under setting [2].

Turning to “CGAGAUACGCUCGUCCGAAAGGGACAUGAGGAUCACCCAUGUAGAAGGCGAUGCGCAACUCGCAUUGAGGAUAUAUACUGCAGA”, the “apparent Kd” value worked out at 5.78 nM under setting [1] and 5.89 nM under setting [2].

As to “AAAGCAACAUGAGGAUCACCCAUGUAGGAUAUCGCUAUUGUAAUCAUGAAACAUGAUUACAAUAGCGAGAAGGACAUAUGCUCC”, the “apparent Kd” value turned out to be 6.61 nM under setting [1] and 11.2 nM under setting [2].

With “GGCUACGUUUCGUAGCAGUGUCAUCGAGAAGGCCCUGACAUGAGGAUCACCCAUGUUGUUACAUGGGAGGAUAUCGAUGAUACC”, the “apparent Kd” value is, setting by setting: under setting [3], 12.1 nM; under setting [4], 5.27 nM.

As to “GAUUCACAUGAGGAUCACCCAUGUCGUUAUAUGGGAGGAUAUACGUGGACCGUAGUCCGCGUAGAAGGCCUAAUUG”, the “apparent Kd” value reads like this: under setting [3], 378 nM; under setting [4], 81.2 nM.

With “AAAAAAAAGCCCAAGGAUAUCCGGAUGAAGACAUGAGGAUCACCCAUGUGAAAAAAAAAAUAUGAGGAGAAGGUGGGAAAAAAAAA”, the “apparent Kd” value under setting [3] was found to be 83.6 nM and the “apparent Kd” value under setting [4] worked out at 61.6 nM.

Turning to “UUAAUUUAGUGAUAUUAUGACAUUAGAAGGCUGUACAUGUUGAUACAUGAGGAUCACCCAUGUAUAGAGGAUAUAGACAAUUUU”, the “apparent Kd” value is 39.8 nM under setting [1] and 93.8 nM under setting [2].

Turning to “CGUAUGUCAGGAUAUGCGUAUGCCGCUCAGGGCGAGCGGCAGCAGAAGGGACAUGAGGAUCACCCAUGUUCGGG”, the “apparent Kd” value under setting [1] is 71.4 nM and the “apparent Kd” value under setting [2] is 49.3 nM.

As to “UUAAUUAACAAGAAGGCUAACAUGAGGAUCACCCAUGUUGUACAUGGAUAUAGAGGAUAUUGCUAAUAAUUAUUUAUCAUAAUU”, the “apparent Kd” value under setting [1] came out at 25.6 nM and the “apparent Kd” value under setting [2] was found to be 19 nM.

Consider “UCCACUGCUGAGAAGGGAUCCGUGUGGUUCGAAUCAGGAUAUCGAUACAGUGCAGCAUGAGGACAUGAGGAUCACCCAUGUAUC”, for which the “apparent Kd” value is, setting by setting: under setting [3], 13.2 nM; under setting [4], 11.3 nM.

With “UGUGUGUGGGCAGGAUAUGCAUGAAGAUGUAUGAUGUAGUGUGAUGUAACAUGAGGAUCACCCAUGUAGAAGGGCCGGUGUGUG”, the “apparent Kd” value reads like this: under setting [1], 116 nM; under setting [2], 139 nM.

On to “GAAGCAUCCAAUAACAUGAGGAUCACCCAUGUCAAAAGACGGGAGGAUAUUGAUCUGAAGAAGAUCAAGAAGGCCUGGUGCUAA”, for which the “apparent Kd” value runs as follows: under setting [3], 10.1 nM; under setting [4], 7.35 nM.

“UUUUUACAUGAGGAUCACCCAUGUCAGGAUAUGAUUAUAUUUUAUUAUUUUAUUUUUUUCAGAAGGGACUAUUA”: the “apparent Kd” value by setting is: under setting [1], 117 nM; under setting [2], 56.9 nM.
